Assay results published in ChEMBL document CHEMBL2021842, “COMPARE analysis of the toxicity of an iminoquinone derivative of the imidazo[5,4-f]benzimidazoles with NAD(P)H:quinone oxidoreductase 1 (NQO1) activity and computational docking of quinones as NQO1 substrates” (Bioorg Med Chem, 2012).
pIC50: −log10 of the molar value.

Assays:
[1] = system: HeLa; test: Cytotoxicity against human HeLa cells assessed as reduction in mean cell viability after 72 hrs by MTT assay; type: functional, cell-based
Method in brief: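 HeLa-CCL-2 cells in DMEM with 10% heat-inactivated FBS, 2 mM L-glutamine and nonessential amino acids. Plated at 1000 cells/well with 24 h adherence. Treated in ethanol (1% final) for 72 h at 37 °C under 5% CO₂, with ethanol controls. Absorbance of DMSO-dissolved formazan at 550 nm, 690 nm reference. IC₅₀ by nonlinear regression of percent viability.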

[2] = Cytotoxicity against human GM00637 cells assessed as reduction in mean cell viability after 72 hrs by MTT assay; type: cell-based; conditions: GM00637, 72 h
Method in brief: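 SV40-transformed normal skin fibroblasts (GM00637) in MEM Eagle–Earle BSS with 15% heat-inactivated FBS, 2 mM L-glutamine, 2× amino acids and vitamins. Seeded at 10,000 cells/well and left 24 h to adhere. Ethanol-delivered compound (1% final) for 72 h at 37 °C, 5% CO₂. MTT formazan in DMSO read at 550/690 nm. Viability relative to vehicle; IC₅₀ by nonlinear regression.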

[3] = system: DU-145; test: Cytotoxicity against human DU145 cells assessed as reduction in mean cell viability after 72 hrs by MTT assay; type: functional, cell-based; conditions: DU-145, 72 h
Method in brief: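 DU-145 prostate cells in RPMI-1640 with 10% heat-inactivated FBS, penicillin–streptomycin and 2 mM L-glutamine. Seeded at 2000 cells/well and left 24 h to adhere. Compound added in ethanol (1% final) for 72 h at 37 °C, 5% CO₂, with ethanol-only controls. Formazan dissolved in DMSO and read at 550 nm (690 nm reference). IC₅₀ derived by nonlinear regression of viability versus vehicle.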

Q: Which results are given for `O=C1c2nc3n(c2C(=O)c2nc4n(c21)CCCC4)CCC3`?
A: pIC50 [1]: 6.02; pIC50 [2]: 5.90; pIC50 [3]: 6.10
